The values that follow come from ChEMBL document CHEMBL5385911, “Exploring the Dispersion and Electrostatic Components in Arene-Arene Interactions between Ligands and G4 DNA to Develop G4-Ligands” (J Med Chem, 2024).

Data set [1] is described as follows: Solubility of the compound at pH 7.4. The data set is classed as physicochemical. The settings on record: buffer.
Data set [2] relates to Quadruplex DNA. In words: Binding affinity to c-Myc G4-quadruplex Pu22 DNA (unknown origin) assessed as change in entropy by isothermal titration calorimetry. Type of data set: nucleic-acid assay. In a few lines: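 Reverse titration: cell holds 20 μM ligand, syringe 120 μM prefolded G4 DNA, 20 injections in 10 mM potassium phosphate, 100 mM KCl, pH 7.4, at 19 °C. First injection 0.5 μL, then 2 μL, 120 s spacing, 1000 rpm, high-feedback mode. Data fitted to one-site binding model.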
For orientation: In ITC the heat of successive injections is recorded.

Data set [3] can be described thus: Stabilization of double stranded PEPu24T mut DNA (unknown origin) assessed as inhibition of Taq DNA polymerase activity by measuring reduction in full length DNA product at 6 uM pretreated for 10 mins followed by incubation with dNTPs for 15 mins by PAGE analysis. The settings on record: time 25.0 min. In a few lines: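 Non-G4 control template: TET-labelled 25 nt primer (1 μM final) annealed to mutated PEPu24T mut (1.25 μM final) in 100 mM KCl. 40 nM template, Taq buffer pH 8.8, 25 mM MgCl2, 0.05 U Taq. Compound on ice 10 min, then 100 μM dNTPs at 37 °C 15 min. Denaturing PAGE; full-length product as % of no-compound sample.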

Data set [4] relates to Quadruplex DNA. The experiment in a line: Stabilization of G4-quadruplex PEPu24T DNA (unknown origin) assessed as inhibition of Taq DNA polymerase activity by measuring reduction in full length DNA product at 1.2 uM pretreated for 10 mins followed by incubation with dNTPs for 15 mins by PAGE analysis. The data set is classed as nucleic-acid assay. The settings on record: time 25.0 min. In a few lines:
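Template made by annealing TET-labelled 25 nt primer (1 μM final) to PEPu24T (1.25 μM final) in 100 mM KCl. Reaction: 40 nM template, Taq buffer pH 8.8 with 50 mM KCl, 25 mM MgCl2, 0.05 U Taq. Compound preincubated on ice 10 min; dNTPs (100 μM) added, 37 °C 15 min. Denaturing 12% urea/formamide PAGE; full-length product expressed as % of no-compound sample; SD of ≥2 independent experiments.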

The subject of data set [5] is Quadruplex DNA. In words: Binding affinity to c-Myc G4-quadruplex Pu22 DNA (unknown origin) at 0.7 equivalent by NMR titration analysis. The settings on record: dose 0.7 equiv. Type of data set: nucleic-acid assay. The procedure, abridged: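 Pu22 folded at 100 μM in 10 mM potassium phosphate pH 7.4, 35 mM KCl (95 °C 10 min, cooled overnight). 10% D2O added, giving 90 μM DNA. Compound added stepwise in increasing equivalents. 1D 1H spectra with excitation sculpting, 256 scans, 298 K, 850 MHz.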

Data set [6] has as its system Quadruplex DNA. In words: Stabilization of fluorescently labelled G4-quadruplex c-KIT2 DNA (unknown origin) assessed as increase in thermal stability of DNA structure at 5 uM by FRET melting assay. The data set is classed as nucleic-acid assay. The procedure, abridged: (§1)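 0.2 μM FAM/TAMRA dual-labelled oligonucleotide, prefolded in 10 mM lithium cacodylate pH 7.4, 10 mM KCl, 90 mM LiCl (95 °C 10 min, then ≥1 h cold). Ligand added and sample heated from 10 to 95 °C; donor emission at 516 nm (excitation 492 nm) normalized. Tm taken at 0.5 normalized emission; ΔTm is Tm with ligand minus Tm without ligand. Duplicate wells.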

For data set [7], the system named is Quadruplex DNA. In words: Stabilization of fluorescently labelled G4-quadruplex 25Ceb DNA (unknown origin) assessed as increase in thermal stability of DNA structure at 5 uM by FRET melting assay. Type of data set: nucleic-acid assay. The procedure, abridged:
as §1

Data set [8] has as its system Quadruplex DNA. The experiment in a line: Stabilization of fluorescently labelled G4-quadruplex Bcl2 DNA (unknown origin) assessed as increase in thermal stability of DNA structure at 5 uM by FRET melting assay. The data set is classed as nucleic-acid assay. The procedure, abridged: as §1
Data set [9] has as its system Quadruplex DNA. In words: Stabilization of fluorescently labelled G4-quadruplex 21G DNA (unknown origin) assessed as increase in thermal stability of DNA structure at 5 uM by FRET melting assay. Type of data set: nucleic-acid assay. In a few lines:
as §1

Data set [10] relates to Quadruplex DNA. The experiment in a line: Stabilization of fluorescently labelled G4-quadruplex Bom17 DNA (unknown origin) assessed as increase in thermal stability of DNA structure at 5 uM by FRET melting assay. Type of data set: nucleic-acid assay. In a few lines:
as §1

Data set [11] relates to Quadruplex DNA. The experiment in a line: Stabilization of fluorescently labelled G4-quadruplex Tba DNA (unknown origin) assessed as increase in thermal stability of DNA structure at 5 uM by FRET melting assay. The data set is classed as nucleic-acid assay. In a few lines:
as §1

In data set [12] the test system is Quadruplex DNA. In words: Stabilization of fluorescently labelled c-Myc G4-quadruplex Pu22 DNA (unknown origin) assessed as increase in thermal stability of DNA structure at 5 uM in presence of double stranded competitor DNA ds26 by FRET melting assay. Type of data set: nucleic-acid assay. In a few lines: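 Competition melting: 0.2 μM labelled Pu22 in 10 mM lithium cacodylate pH 7.4, 2 mM KCl, 98 mM LiCl, with ligand plus 0–100 equivalents of ds26 duplex competitor. Heated 10–95 °C; FAM emission normalized. Tm taken at 0.5 normalized emission; ΔTm is Tm with ligand minus Tm without ligand. SD of at least six independent experiments.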

The next data set concerns dsDNA. The experiment in a line: Binding affinity to 5'-Cy5-labelled double stranded DNA ds26 (unknown origin) by microscale thermophoresis analysis. The data set is classed as nucleic-acid assay. In a few lines: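 Cy5-labelled DNA held at 25 nM, folded in 10 mM phosphate, 100 mM KCl, pH 7.4 (95 °C 5 min, cooled to room temperature). Ligand in 16 1:3 dilutions in 10 mM phosphate pH 7.4, 100 mM KCl, 0.05% Tween20. Capillary fluorescence read at 20% LED power; change in fluorescence versus ligand concentration fitted by nonlinear equation for binding constant.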

The next data set concerns THP-1. In words: Cytotoxicity against human THP-1 cells assessed as reduction in cell viability at <50 uM. The data set is classed as toxicity, cell-based. The settings on record: thp-1, 50 µM.
Data set [13] deals with Quadruplex DNA. The experiment in a line: Stabilization of G4-quadruplex DNA in human HeLa cells assessed as increase in BG4-positive cell nuclei at 20 uM incubated for 24 hrs by immunofluorescence microscopy. The data set is classed as functional, cell-based. In a few lines: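 HeLa cells (60,000 on coverslips) treated 24 h. Cells fixed in 2% paraformaldehyde, permeabilized in 0.1% Triton X-100, blocked in 2% milk. Stained with BG4–FLAG (1/3000), rabbit anti-FLAG, then Alexa594 anti-rabbit, each 1 h at 37 °C; nuclei stained with DAPI. BG4 foci per nucleus counted, 90–166 cells per condition. Welch-corrected t tests on ln-transformed data; mean ± 2SD shown.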

Values after ≈ are worked out from the molar mass of the structure shown. Active and inactive are the calls of the source. The calls are words filed in the database; no cut-off is given here.

For the compound `Cc1cc(C)c2nc(Nc3nc(C)cc(C)n3)nc(C)c2c1`, in [1], the solubility (in general, the dissolved amount per volume that the medium holds) came to 134 µM (≈ 39.3 µg/mL). The -TdeltaS in the data set with Quadruplex DNA [2] came out at 3.2 kcal/mol. Also, the result (in data set [3]; with Quadruplex DNA [11]; with dsDNA) was inactive. In the data set with Quadruplex DNA [4], the inhibition (as a rule, the relative decrease from the control value, in per cent) amounted to 50%. Besides, the outcome in the data set with Quadruplex DNA [5], with Quadruplex DNA [6], in the data set on Quadruplex DNA [7], in the data set with Quadruplex DNA [8], with Quadruplex DNA [9] and with Quadruplex DNA [10] was Active. Besides, the outcome in the data set with Quadruplex DNA [12] and in the data set with Quadruplex DNA [13] was Active. Also, the Activity result in the data set on THP-1 was “Non-Toxic”.
